Measured values taken from ChEMBL document CHEMBL5303300, “EUbOPEN Chemogenomics Library - Multiplex” (2023).
Several values for one entry are separate records, joined by “and”; a condition that tells them apart may be missing. Equal values may be shown once.

Test system: HEK-293T
Experiment: Multiplex assay against HEK293T
Format: toxicity, cell-based
Conditions: human, number of replicates 2
How it was run: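 Live cells were stained at seeding with Hoechst33342, BioTracker Green Microtubule Cytoskeleton Dye, MitoTracker Red and Annexin V Alexa Fluor 680. Following compound addition, they were imaged on a CQ1 microscope at 37°C and 5% CO2 and gated by CellPathfinder machine learning into Hoechst high-intensity objects or normal cells, with normal cells split into healthy, pyknosed or fragmented nuclei and pyknosed cells into mitotic or apoptotic. Tubulin, mitochondrial-mass and membrane-permeability phenotypes are per cents of healthy-nucleus cells.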

[1] = 12 h, 1 µM, compound concentration 1 uM
[2] = 12 h, 10 µM, compound concentration 10 uM
[3] = 24 h, 1 µM, compound concentration 1 uM
[4] = 24 h, 10 µM, compound concentration 10 uM
[5] = 48 h, 1 µM, compound concentration 1 uM
[6] = 48 h, 10 µM, compound concentration 10 uM

Cc1cccc(S(=O)(=O)N(C)[C@H](C)CCN2CCC(C)CC2)c1.Cl
Population Apoptotic (%) [1]: 51% and 50%
Population Fragmented Nuclei (%) [1]: 4% and 1%
Population Healthy Nuclei (%) [1]: 81% and 80%
Population Hoechst High Intensity Objects (%) [1]: 5% and 6%
Population Membrane Permeable-Phenotype (%) [1]: 4% and 6%
Population Mitochondria Different-Phenotype (%) [1]: 16%
Population Mitotic Cells (%) [1]: 48% and 50%
Population Normal (%) [1]: 94% and 93%
Population Pyknosed Nuclei (%) [1]: 13% and 17%
Population Tubulin-Different-Phenotype (%) [1]: 61% and 51%
Total Cell Count [1]: 635 and 449
Population Apoptotic (%) [2]: 52% and 62%
Population Fragmented Nuclei (%) [2]: 4% and 3%
Population Healthy Nuclei (%) [2]: 81% and 74%
Population Hoechst High Intensity Objects (%) [2]: 7% and 9%
Population Membrane Permeable-Phenotype (%) [2]: 3% and 4%
Population Mitochondria Different-Phenotype (%) [2]: 24% and 29%
Population Mitotic Cells (%) [2]: 47% and 37%
Population Normal (%) [2]: 92% and 90%
Population Pyknosed Nuclei (%) [2]: 14% and 22%
Population Tubulin-Different-Phenotype (%) [2]: 70% and 65%
Total Cell Count [2]: 550 and 400
Population Apoptotic (%) [3]: 45% and 63%
Population Fragmented Nuclei (%) [3]: 6% and 2%
Population Healthy Nuclei (%) [3]: 85% and 82%
Population Hoechst High Intensity Objects (%) [3]: 6% and 9%
Population Membrane Permeable-Phenotype (%) [3]: 4%
Population Mitochondria Different-Phenotype (%) [3]: 7% and 10%
Population Mitotic Cells (%) [3]: 54% and 36%
Population Normal (%) [3]: 93% and 90%
Population Pyknosed Nuclei (%) [3]: 8% and 15%
Population Tubulin-Different-Phenotype (%) [3]: 36% and 37%
Total Cell Count [3]: 943 and 563
Population Apoptotic (%) [4]: 64% and 54%
Population Fragmented Nuclei (%) [4]: 4% and 3%
Population Healthy Nuclei (%) [4]: 79% and 83%
Population Hoechst High Intensity Objects (%) [4]: 9% and 6%
Population Membrane Permeable-Phenotype (%) [4]: 4% and 3%
Population Mitochondria Different-Phenotype (%) [4]: 15% and 9%
Population Mitotic Cells (%) [4]: 35% and 45%
Population Normal (%) [4]: 90% and 93%
Population Pyknosed Nuclei (%) [4]: 16% and 12%
Population Tubulin-Different-Phenotype (%) [4]: 50% and 49%
Total Cell Count [4]: 552 and 801
Population Apoptotic (%) [5]: 15% and 36%
Population Fragmented Nuclei (%) [5]: 10% and 7%
Population Healthy Nuclei (%) [5]: 84% and 86%
Population Hoechst High Intensity Objects (%) [5]: 8% and 6%
Population Membrane Permeable-Phenotype (%) [5]: 5% and 3%
Population Mitochondria Different-Phenotype (%) [5]: 0% and 3%
Population Mitotic Cells (%) [5]: 85% and 63%
Population Normal (%) [5]: 91% and 93%
Population Pyknosed Nuclei (%) [5]: 4% and 5%
Population Tubulin-Different-Phenotype (%) [5]: 16% and 20%
Total Cell Count [5]: 2361 and 1220
Population Apoptotic (%) [6]: 39% and 41%
Population Fragmented Nuclei (%) [6]: 11% and 10%
Population Healthy Nuclei (%) [6]: 83%
Population Hoechst High Intensity Objects (%) [6]: 9% and 8%
Population Membrane Permeable-Phenotype (%) [6]: 7%
Population Mitochondria Different-Phenotype (%) [6]: 1% and 3%
Population Mitotic Cells (%) [6]: 60% and 58%
Population Normal (%) [6]: 90% and 91%
Population Pyknosed Nuclei (%) [6]: 5%
Population Tubulin-Different-Phenotype (%) [6]: 27%
Total Cell Count [6]: 1730 and 1106

CN(C)CCN(Cc1ccc(-c2ccc(CNCCc3ccccc3)cc2)cc1)C(=O)CCC1CCCC1.Cl.Cl
Population Apoptotic (%) [1]: 45% and 51%
Population Fragmented Nuclei (%) [1]: 2% and 1%
Population Healthy Nuclei (%) [1]: 87% and 86%
Population Hoechst High Intensity Objects (%) [1]: 6% and 3%
Population Membrane Permeable-Phenotype (%) [1]: 2%
Population Mitochondria Different-Phenotype (%) [1]: 34% and 33%
Population Mitotic Cells (%) [1]: 54% and 48%
Population Normal (%) [1]: 93% and 96%
Population Pyknosed Nuclei (%) [1]: 9% and 11%
Population Tubulin-Different-Phenotype (%) [1]: 86% and 78%
Total Cell Count [1]: 835 and 591
Population Apoptotic (%) [2]: 61% and 57%
Population Fragmented Nuclei (%) [2]: 7% and 4%
Population Healthy Nuclei (%) [2]: 43% and 42%
Population Hoechst High Intensity Objects (%) [2]: 28% and 30%
Population Membrane Permeable-Phenotype (%) [2]: 4% and 1%
Population Mitochondria Different-Phenotype (%) [2]: 72% and 73%
Population Mitotic Cells (%) [2]: 38% and 42%
Population Normal (%) [2]: 71% and 69%
Population Pyknosed Nuclei (%) [2]: 48% and 52%
Population Tubulin-Different-Phenotype (%) [2]: 93% and 96%
Total Cell Count [2]: 396 and 358
Population Apoptotic (%) [3]: 36%
Population Fragmented Nuclei (%) [3]: 4% and 6%
Population Healthy Nuclei (%) [3]: 89% and 85%
Population Hoechst High Intensity Objects (%) [3]: 6% and 5%
Population Membrane Permeable-Phenotype (%) [3]: 1%
Population Mitochondria Different-Phenotype (%) [3]: 17% and 21%
Population Mitotic Cells (%) [3]: 63%
Population Normal (%) [3]: 93% and 94%
Population Pyknosed Nuclei (%) [3]: 6% and 7%
Population Tubulin-Different-Phenotype (%) [3]: 63% and 61%
Total Cell Count [3]: 1227 and 899
Population Apoptotic (%) [4]: 73%
Population Fragmented Nuclei (%) [4]: 5%
Population Healthy Nuclei (%) [4]: 42% and 36%
Population Hoechst High Intensity Objects (%) [4]: 31% and 39%
Population Membrane Permeable-Phenotype (%) [4]: 3% and 1%
Population Mitochondria Different-Phenotype (%) [4]: 80% and 84%
Population Mitotic Cells (%) [4]: 26%
Population Normal (%) [4]: 68% and 60%
Population Pyknosed Nuclei (%) [4]: 51% and 57%
Population Tubulin-Different-Phenotype (%) [4]: 89% and 95%
Total Cell Count [4]: 357 and 312
Population Apoptotic (%) [5]: 15% and 20%
Population Fragmented Nuclei (%) [5]: 12% and 9%
Population Healthy Nuclei (%) [5]: 84% and 86%
Population Hoechst High Intensity Objects (%) [5]: 8%
Population Membrane Permeable-Phenotype (%) [5]: 4% and 5%
Population Mitochondria Different-Phenotype (%) [5]: 0% and 2%
Population Mitotic Cells (%) [5]: 84% and 79%
Population Normal (%) [5]: 91%
Population Pyknosed Nuclei (%) [5]: 3% and 4%
Population Tubulin-Different-Phenotype (%) [5]: 21% and 25%
Total Cell Count [5]: 3014 and 1979
Population Apoptotic (%) [6]: 88% and 79%
Population Fragmented Nuclei (%) [6]: 9% and 5%
Population Healthy Nuclei (%) [6]: 30% and 28%
Population Hoechst High Intensity Objects (%) [6]: 33% and 40%
Population Membrane Permeable-Phenotype (%) [6]: 1% and 0%
Population Mitochondria Different-Phenotype (%) [6]: 82% and 91%
Population Mitotic Cells (%) [6]: 11% and 20%
Population Normal (%) [6]: 66% and 59%
Population Pyknosed Nuclei (%) [6]: 60% and 65%
Population Tubulin-Different-Phenotype (%) [6]: 84% and 93%
Total Cell Count [6]: 318 and 281
